Data on 20 compounds can be found in ChEMBL document CHEMBL1155311, “Synthesis and evaluation of N-[(1S,2S)-3-(4-chlorophenyl)-2-(3-cyanophenyl)-1-methylpropyl]-2-methyl-2-aminopropanamide as human cannabinoid-1 receptor (CB1R) inverse agonists” (Bioorg Med Chem Lett, 2009).

In data set [1] the target is T1, Cannabinoid receptor 1 (Homo sapiens, UniProt P21554). Briefly: Displacement of [3H]CP-55940 from recombinant human CB1 receptor expressed in CHO cells. The class given is cell-based. On the technique in general: Displacement assays read how much labelled ligand stays bound in the presence of the test substance.
In another data set the target is Cannabinoid receptor 2 (Homo sapiens, UniProt P34972). As to the kind of experiment: Displacement of [3H]CP-55940 from recombinant human CB2 receptor expressed in CHO cell. Type of data set: cell-based.
A further data set is filed under the species Homo sapiens. Briefly: Selectivity ratio of IC50 of human recombinant CB2 receptor to IC50 of human recombinant CB1 receptor.
Data set [2] addresses T1, Cannabinoid receptor 1. As to the kind of experiment: Inverse agonist activity at human CB1 receptor assessed as forskolin-induced cAMP level by adenylyl cyclase activation flash plate assay. Type of data set: functional. (In general: cAMP levels reflect the balance of adenylyl cyclase and phosphodiesterase activity.)
Data set [3] concerns Liver microsomes. Briefly: Metabolic stability in rat liver microsomes assessed as glucuronide formation. Type of data set: ADME, Microsome. The procedure, abridged: (§1)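 Rat or human liver microsomes (1 mg/mL protein) were incubated in 100 mM potassium phosphate, pH 7.4, with 10 mM MgCl2, alamethicin, 5 mM D-saccharic acid 1,4-lactone and 3 mM UDPGA. Incubation ran 90 min at 37 °C with shaking and was quenched with 2 volumes of cold acetonitrile. After centrifugation, glucuronide was detected in the supernatant by LC–MS/MS.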
On the technique in general: Liver microsomes are vesicles of endoplasmic reticulum, rich in cytochrome P450 enzymes.

Data set [4] relates to Liver microsomes. Briefly: Metabolic stability in human liver microsomes assessed as glucuronide formation. Type of data set: ADME, Microsome. The procedure, abridged:
as §1

A further data set has as its target Cytochrome P450 3A4 (Homo sapiens, UniProt P08684). Briefly: Inhibition of CYP3A4. Type of data set: ADME.

Where only a bound is given, the exact number is not on record here.

T1 sequence (P21554 whole entry): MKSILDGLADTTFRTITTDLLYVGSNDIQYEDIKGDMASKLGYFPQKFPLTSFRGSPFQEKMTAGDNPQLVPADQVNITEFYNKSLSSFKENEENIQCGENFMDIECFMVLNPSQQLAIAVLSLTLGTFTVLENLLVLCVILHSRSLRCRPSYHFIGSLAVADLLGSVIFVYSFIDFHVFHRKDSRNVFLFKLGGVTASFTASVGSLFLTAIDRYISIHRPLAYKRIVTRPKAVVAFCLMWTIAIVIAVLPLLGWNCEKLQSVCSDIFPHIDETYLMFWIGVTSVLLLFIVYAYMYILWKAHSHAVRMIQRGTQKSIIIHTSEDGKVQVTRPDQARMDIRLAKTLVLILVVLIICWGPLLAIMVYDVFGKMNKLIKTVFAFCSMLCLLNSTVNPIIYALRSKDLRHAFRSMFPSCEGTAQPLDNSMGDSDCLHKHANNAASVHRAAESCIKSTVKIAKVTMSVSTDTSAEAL
Cannabinoid receptor 2, sequence (P34972 whole entry): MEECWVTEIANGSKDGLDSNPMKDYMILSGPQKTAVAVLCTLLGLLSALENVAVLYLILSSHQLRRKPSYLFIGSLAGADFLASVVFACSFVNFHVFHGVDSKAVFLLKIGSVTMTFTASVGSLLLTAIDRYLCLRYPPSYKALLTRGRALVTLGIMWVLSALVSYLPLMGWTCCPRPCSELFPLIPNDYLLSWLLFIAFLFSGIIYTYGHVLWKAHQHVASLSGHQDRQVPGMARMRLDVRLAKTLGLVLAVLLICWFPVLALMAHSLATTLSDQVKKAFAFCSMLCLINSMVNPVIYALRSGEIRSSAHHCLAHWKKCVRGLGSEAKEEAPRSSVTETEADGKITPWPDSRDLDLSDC
Cytochrome P450 3A4, sequence (P08684 whole entry): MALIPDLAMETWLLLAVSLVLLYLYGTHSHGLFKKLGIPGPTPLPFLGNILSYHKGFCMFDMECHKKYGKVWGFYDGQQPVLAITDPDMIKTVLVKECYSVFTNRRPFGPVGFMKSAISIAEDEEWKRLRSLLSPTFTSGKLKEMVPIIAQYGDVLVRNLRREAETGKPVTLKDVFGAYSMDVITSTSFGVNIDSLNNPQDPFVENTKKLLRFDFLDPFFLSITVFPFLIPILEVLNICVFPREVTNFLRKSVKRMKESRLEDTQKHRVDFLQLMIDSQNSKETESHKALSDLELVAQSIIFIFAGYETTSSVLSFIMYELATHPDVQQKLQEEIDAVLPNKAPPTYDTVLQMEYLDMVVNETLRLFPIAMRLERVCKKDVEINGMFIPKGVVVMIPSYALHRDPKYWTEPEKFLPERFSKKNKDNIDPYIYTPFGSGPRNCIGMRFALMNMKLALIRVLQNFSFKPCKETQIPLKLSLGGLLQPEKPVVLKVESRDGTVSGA

By IC50 is commonly meant the point on the concentration scale where inhibition reaches its midpoint. As to `Cc1cc(NC(C)(C)C(=O)N[C@@H](C)[C@@H](Cc2ccc(Cl)cc2)c2cccc(C#N)c2)[nH]n1`, the IC50 at Cannabinoid receptor 1 [1] is 0.301 µM; on Cannabinoid receptor 2 it was 6.11 µM.

Regarding `C[C@H](NC(C)(C)C(=O)Nc1cc(-c2ccccc2)on1)[C@@H](Cc1ccc(Cl)cc1)c1cccc(C#N)c1`, the results for the IC50 at Cannabinoid receptor 1 [1] and on Cannabinoid receptor 2 were 0.136 µM and 2.31 µM, respectively. Moreover, the Ratio IC50 in the data set listed under Homo sapiens turned out to be 17.

In the case of `C[C@H](NC(=O)C(C)(C)Nc1ccon1)[C@@H](Cc1ccc(Cl)cc1)c1cccc(C#N)c1`, the IC50 came out at 0.0477 µM at Cannabinoid receptor 1 [1] and 3.21 µM at Cannabinoid receptor 2. Also, the Ratio IC50 in the data set filed under Homo sapiens is 67.

With `C[C@H](NC(=O)C(C)(C)Nc1ccnn1C)[C@@H](Cc1ccc(Cl)cc1)c1cccc(C#N)c1`, the results for the IC50 at Cannabinoid receptor 1 [1] and on Cannabinoid receptor 2 were 0.203 µM and 13.3 µM, respectively. Besides, in the data set filed under Homo sapiens, the Ratio IC50 was 65.

By EC50 is commonly meant the concentration needed to bring the measured effect to its halfway point. With `C[C@H](NC(=O)C(C)(C)Nc1cc2ccccc2cn1)[C@@H](Cc1ccc(Cl)cc1)c1cccc(C#N)c1`, the IC50 at Cannabinoid receptor 1 [1] worked out at 0.0101 µM; on Cannabinoid receptor 2, 0.117 µM. In addition, the 50% effective concentration (EC50) on Cannabinoid receptor 1 [2] amounted to 0.0019 µM. Besides, the Ratio IC50 in the data set filed under Homo sapiens was found to be 12.

On to `C[C@H](NC(=O)C(C)(C)Nc1ncc(C(F)(F)F)cc1Cl)[C@@H](Cc1ccc(Cl)cc1)c1cccc(C#N)c1`, for which the figures for the IC50 on Cannabinoid receptor 1 [1] and on Cannabinoid receptor 2 were 0.0179 µM and 0.419 µM, respectively. Further, the Ratio IC50 in the data set filed under Homo sapiens came out at 23.

In the case of `C[C@H](NC(=O)C(C)(C)Nc1cc(-c2ccccc2)on1)[C@@H](Cc1ccc(Cl)cc1)c1cccc(C#N)c1`, the IC50 on Cannabinoid receptor 1 [1] worked out at 0.186 µM; on Cannabinoid receptor 2, 0.234 µM. Also, the Ratio IC50 in the data set listed under Homo sapiens was found to be 1.3.

As to `C[C@H](NC(=O)C(C)(C)Nc1ccccn1)[C@@H](Cc1ccc(Cl)cc1)c1cccc(C#N)c1`, the IC50 on Cannabinoid receptor 1 [1] was determined as 0.049 µM; on Cannabinoid receptor 2 it was 1.83 µM. The Stability result in the data set on Liver microsomes [3] and in the data set on Liver microsomes [4] was “Stable” throughout. For the same compound, in the data set filed under Homo sapiens, the Ratio IC50 was found to be 37.

On to `C[C@H](NC(=O)C(C)(C)Nc1cc(C(F)(F)F)ccn1)[C@@H](Cc1ccc(Cl)cc1)c1cccc(C#N)c1`, for which the IC50 came to 0.0016 µM on Cannabinoid receptor 1 [1] and 0.353 µM at Cannabinoid receptor 2. The EC50 on Cannabinoid receptor 1 [2] came to 0.0009 µM. Further, the Stability result with Liver microsomes [3] and in the data set with Liver microsomes [4] was “Stable” in each case. Further, the Ratio IC50 in the data set listed under Homo sapiens was determined as 221.

Take `C[C@H](NC(=O)C(C)(C)Nc1ccncn1)[C@@H](Cc1ccc(Cl)cc1)c1cccc(C#N)c1`: the 50% inhibitory concentration (IC50) on Cannabinoid receptor 1 [1] was 0.0492 µM; at Cannabinoid receptor 2 it was 14 µM. The Stability entry with Liver microsomes [3] and in the data set on Liver microsomes [4] was “Stable” throughout. The Ratio IC50 in the data set filed under Homo sapiens is 286.

As for `C[C@H](NC(=O)C(C)(C)Nc1cc(C(C)(C)C)on1)[C@@H](Cc1ccc(Cl)cc1)c1cccc(C#N)c1`, the IC50 at Cannabinoid receptor 1 [1] came to 0.0086 µM; at Cannabinoid receptor 2, 0.254 µM. The EC50 at Cannabinoid receptor 1 [2] came out at 0.0035 µM. For the same compound, in the data set listed under Homo sapiens, the Ratio IC50 was 30.

For `C[C@H](NC(=O)C(C)(C)Nc1ccc(C(F)(F)F)cn1)[C@@H](Cc1ccc(Cl)cc1)c1cccc(C#N)c1`, the IC50 on Cannabinoid receptor 1 [1] amounted to 0.0075 µM; at Cytochrome P450 3A4 it was 2.03 µM; on Cannabinoid receptor 2 it was 0.322 µM. At Cannabinoid receptor 1 [2], the EC50 turned out to be 0.0032 µM. For the same compound, in the data set listed under Homo sapiens, the Ratio IC50 was 43.

In the case of `Cc1ccnc(NC(C)(C)C(=O)N[C@@H](C)[C@@H](Cc2ccc(Cl)cc2)c2cccc(C#N)c2)c1`, the IC50 was 0.0377 µM on Cannabinoid receptor 1 [1] and 0.547 µM at Cannabinoid receptor 2. The Ratio IC50 in the data set filed under Homo sapiens came to 15.

Turning to `C[C@H](NC(=O)C(C)(C)Nc1ncc(Cl)cc1Cl)[C@@H](Cc1ccc(Cl)cc1)c1cccc(C#N)c1`, the IC50 on Cannabinoid receptor 1 [1] was found to be 0.0122 µM; on Cannabinoid receptor 2, 0.699 µM. Further, the Ratio IC50 in the data set filed under Homo sapiens turned out to be 57.

Take `C[C@H](NC(=O)C(C)(C)NCCCN(C)C)[C@@H](Cc1ccc(Cl)cc1)c1cccc(C#N)c1`: the IC50 was 2.98 µM at Cannabinoid receptor 1 [1] and 25.9 µM on Cannabinoid receptor 2. For the same compound, the Ratio IC50 in the data set filed under Homo sapiens was found to be 8.7.

With `C[C@H](NC(=O)C(C)(C)Nc1nc2ccccc2n1C)[C@@H](Cc1ccc(Cl)cc1)c1cccc(C#N)c1`, the IC50 came to 0.097 µM on Cannabinoid receptor 1 [1] and 1.41 µM on Cannabinoid receptor 2. Moreover, the Ratio IC50 in the data set filed under Homo sapiens stood at 15.

Take `Cc1cc(NC(C)(C)C(=O)N[C@@H](C)[C@@H](Cc2ccc(Cl)cc2)c2cccc(C#N)c2)on1`: the IC50 on Cannabinoid receptor 1 [1] amounted to 0.0461 µM; on Cannabinoid receptor 2, 3.86 µM. The Ratio IC50 in the data set filed under Homo sapiens was 84.

Take `Cc1cc(NC(C)(C)C(=O)N[C@@H](C)[C@@H](Cc2ccc(Cl)cc2)c2cccc(C#N)c2)no1`: the results for the half-inhibitory concentration (IC50) on Cannabinoid receptor 1 [1] and at Cannabinoid receptor 2 were 0.0195 µM and 5.16 µM, respectively. Moreover, in the data set listed under Homo sapiens, the Ratio IC50 turned out to be 265.

For `Cc1cc(NC(C)(C)C(=O)N[C@@H](C)[C@@H](Cc2ccc(Cl)cc2)c2cccc(C#N)c2)n[nH]1`, in the data set filed under Homo sapiens, the Ratio IC50 is 20.

In the case of `C[C@H](NC(C)(C)C(=O)Nc1ccc(C(F)(F)F)cn1)[C@@H](Cc1ccc(Cl)cc1)c1cccc(C#N)c1`, the values for the IC50 on Cannabinoid receptor 1 [1], on Cytochrome P450 3A4 and on Cannabinoid receptor 2 were 0.132 µM, over 35 µM and 1.72 µM, respectively. Moreover, the Ratio IC50 in the data set filed under Homo sapiens was found to be 13.
